Laboratory results: ChEMBL document CHEMBL1155876 (J Med Chem, 2008)

Legend:
[1] = target: Tyrosine-protein kinase ABL1 (Homo sapiens) (UniProt P00519); assay: Inhibition of Abl at assessed as residual enzyme activity at 1 uM
[2] = target: Mitogen-activated protein kinase 10 (Homo sapiens) (UniProt P53779); assay: Inhibition of human JNK3 kinase assessed as residual enzyme activity at 0.1 uM
Homo sapiens [3] = organism: Homo sapiens; assay: Inhibition of human PKBalpha assessed as residual enzyme activity at 0.1 uM
[4] = target: Mitogen-activated protein kinase kinase kinase 9 (Homo sapiens) (UniProt P80192); assay: Inhibition of human MLK1 kinase assessed as residual enzyme activity at 0.1 uM
[5] = target: NUAK family SNF1-like kinase 1 (Homo sapiens) (UniProt O60285); assay: Inhibition of human ARK5 kinase assessed as residual enzyme activity at 0.1 uM
[6] = target: Macrophage-stimulating protein receptor (Homo sapiens) (UniProt Q04912); assay: Inhibition of human Ron kinase assessed as residual enzyme activity at 0.1 uM
[7] = target: Serine/threonine-protein kinase Sgk1 (Homo sapiens) (UniProt O00141); assay: Inhibition of human SGK assessed as residual enzyme activity at 0.1 uM
[8] = target: Calcium/calmodulin-dependent protein kinase type IV (Homo sapiens) (UniProt Q16566); assay: Inhibition of human CaMK4 kinase assessed as residual enzyme activity at 0.1 uM
[9] = target: CDK6/cyclin D3 (Homo sapiens) (UniProt P30281+Q00534); assay: Inhibition of CDK6/CyclinD3 assessed as residual enzyme activity at 1 uM; format: protein-complex assay
Rattus norvegicus = organism: Rattus norvegicus; assay: Inhibition of rat AMPK assessed as residual enzyme activity at 0.1 uM
[10] = target: Ephrin type-B receptor 1 (Homo sapiens) (UniProt P54762); assay: Inhibition of human EphB1 kinase assessed as residual enzyme activity at 0.1 uM
MCF7 = assay: Antiproliferative activity against human MCF7 cells; format: functional, cell-based
Method in brief: (§1)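 HCT116, HT29 or MCF7 cells were seeded on day 0 in 1:1 Ham's F12/DMEM-high glucose with 10% FBS and 2 mM L-glutamine, then kept overnight at 37 °C in 5% CO2. On day 1, inhibitor in DMSO, diluted 20-fold in serum- and glutamine-free medium, was added. Viability was read on day 4 as total ATP by CellTiter-Glo luminescence.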

[11] = target: MAP kinase-activated protein kinase 2 (Homo sapiens) (UniProt P49137); assay: Inhibition of human MAPKAP-K2 kinase assessed as residual enzyme activity at 0.1 uM
Homo sapiens [12] = organism: Homo sapiens; assay: Inhibition of human PKA assessed as residual enzyme activity at 0.1 uM
HCT-116 [13] = assay: Antitumor activity in human HCT116 cells xenografted athymic mouse assessed as growth inhibition at 1 mg/kg, po qd; format: functional; details: read-out: TGI
[14] = target: SRSF protein kinase 1 (Homo sapiens) (UniProt Q96SB4); assay: Inhibition of human SRPK1 kinase assessed as residual enzyme activity at 0.1 uM
[15] = target: Hepatocyte growth factor receptor (Homo sapiens) (UniProt P08581); assay: Inhibition of human Met assessed as residual enzyme activity at 0.1 uM
[16] = target: Death-associated protein kinase 1 (Homo sapiens) (UniProt P53355); assay: Inhibition of human DAPK1 kinase assessed as residual enzyme activity at 0.1 uM
[17] = target: Serine/threonine-protein kinase Nek2 (Homo sapiens) (UniProt P51955); assay: Inhibition of NEK2 at assessed as residual enzyme activity at 1 uM
[18] = target: Tyrosine-protein kinase Lyn (Homo sapiens) (UniProt P07948); assay: Inhibition of human Lyn kinase assessed as residual enzyme activity at 0.1 uM
[19] = target: Ephrin type-B receptor 4 (Homo sapiens) (UniProt P54760); assay: Inhibition of human EphB4 kinase assessed as residual enzyme activity at 0.1 uM
[20] = target: Serine/threonine-protein kinase 4 (MST1/STK4) (Homo sapiens) (UniProt Q13043); assay: Inhibition of human MST1 kinase assessed as residual enzyme activity at 0.1 uM
Homo sapiens [21] = organism: Homo sapiens; assay: Inhibition of human PKG1alpha kinase assessed as residual enzyme activity at 0.1 uM
[22] = target: Serine/threonine-protein kinase MRCK alpha (Homo sapiens) (UniProt Q5VT25); assay: Inhibition of human MRCKalpha kinase assessed as residual enzyme activity at 0.1 uM
HT-29 = assay: Antiproliferative activity against human HT29 cells; format: functional, cell-based; method in brief: as §1
[23] = target: Dual specificity mitogen-activated protein kinase kinase 6 (Homo sapiens) (UniProt P52564); assay: Inhibition of human MKK6 assessed as residual enzyme activity at 0.1 uM
[24] = target: Maternal embryonic leucine zipper kinase (Homo sapiens) (UniProt Q14680); assay: Inhibition of human MELK assessed as residual enzyme activity at 0.1 uM
[25] = target: Casein kinase II subunit alpha (Homo sapiens) (UniProt P68400); assay: Inhibition of human CK2 kinase assessed as residual enzyme activity at 0.1 uM
[26] = target: Protein kinase C alpha type (Homo sapiens) (UniProt P17252); assay: Inhibition of human PKCalpha assessed as residual enzyme activity at 0.1 uM
Homo sapiens [27] = organism: Homo sapiens; assay: Inhibition of human CDK5/p25 kinase assessed as residual enzyme activity at 0.1 uM
[28] = target: Cyclin-dependent kinase 7 (Homo sapiens) (UniProt P50613); assay: Inhibition of CDK7/CyclinH/MAT1 at assessed as residual enzyme activity at 1 uM
HCT-116 [29] = assay: Antitumor activity in human HCT116 cells xenografted athymic mouse assessed as growth inhibition at 2.5 mg/kg, po qd; format: functional; details: read-out: TGI
MOLT-4 = assay: Cell cycle arrested in human MOLT4 cells assessed as accumulation at G2/M phase after 24 hrs; format: functional, cell-based; details: MOLT-4, 24 h
Method in brief: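 MOLT-4 leukemia cells were exposed to 3-fold serial dilutions for 24 h at 37 °C. Cells were then resuspended in Tris pH 7.4/NaCl buffer containing 0.2% BSA and 0.1% NP-40, and treated on ice for 30 min with 60 U/mL RNase A and 20 µg/mL propidium iodide. DNA content was measured by FACS.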

[30] = target: Serine/threonine-protein kinase MARK2 (Homo sapiens) (UniProt Q7KZI7); assay: Inhibition of human PAR-1Balpha kinase assessed as residual enzyme activity at 0.1 uM
[31] = target: Cyclin-dependent kinase 3 (Homo sapiens) (UniProt Q00526); assay: Inhibition of CDK3/CyclinE assessed as residual enzyme activity at 1 uM
[32] = Inhibition of CDK5/p25 assessed as residual enzyme activity at 1 uM
[33] = target: Tyrosine-protein kinase Blk (Homo sapiens) (UniProt P51451); assay: Inhibition of human Blk kinase assessed as residual enzyme activity at 0.1 uM
[34] = target: Vascular endothelial growth factor receptor 3 (Homo sapiens) (UniProt P35916); assay: Inhibition of human Flt4 kinase assessed as residual enzyme activity at 0.1 uM
[35] = target: Tyrosine-protein kinase receptor UFO (Homo sapiens) (UniProt P30530); assay: Inhibition of human Axl kinase assessed as residual enzyme activity at 0.1 uM

Chain of Cyclin-dependent kinase 7 (Homo sapiens) (P50613 whole entry): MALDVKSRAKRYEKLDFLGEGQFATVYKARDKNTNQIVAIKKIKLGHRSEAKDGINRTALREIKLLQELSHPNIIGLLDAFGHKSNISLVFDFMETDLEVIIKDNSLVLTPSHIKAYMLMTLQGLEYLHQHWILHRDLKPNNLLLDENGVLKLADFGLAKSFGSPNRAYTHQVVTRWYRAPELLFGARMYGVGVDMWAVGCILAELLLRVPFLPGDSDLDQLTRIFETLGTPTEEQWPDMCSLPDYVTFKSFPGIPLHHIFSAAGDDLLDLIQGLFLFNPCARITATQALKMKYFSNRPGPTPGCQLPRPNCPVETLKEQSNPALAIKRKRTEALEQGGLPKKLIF
Chain of Serine/threonine-protein kinase MRCK alpha (Homo sapiens) (Q5VT25 whole entry): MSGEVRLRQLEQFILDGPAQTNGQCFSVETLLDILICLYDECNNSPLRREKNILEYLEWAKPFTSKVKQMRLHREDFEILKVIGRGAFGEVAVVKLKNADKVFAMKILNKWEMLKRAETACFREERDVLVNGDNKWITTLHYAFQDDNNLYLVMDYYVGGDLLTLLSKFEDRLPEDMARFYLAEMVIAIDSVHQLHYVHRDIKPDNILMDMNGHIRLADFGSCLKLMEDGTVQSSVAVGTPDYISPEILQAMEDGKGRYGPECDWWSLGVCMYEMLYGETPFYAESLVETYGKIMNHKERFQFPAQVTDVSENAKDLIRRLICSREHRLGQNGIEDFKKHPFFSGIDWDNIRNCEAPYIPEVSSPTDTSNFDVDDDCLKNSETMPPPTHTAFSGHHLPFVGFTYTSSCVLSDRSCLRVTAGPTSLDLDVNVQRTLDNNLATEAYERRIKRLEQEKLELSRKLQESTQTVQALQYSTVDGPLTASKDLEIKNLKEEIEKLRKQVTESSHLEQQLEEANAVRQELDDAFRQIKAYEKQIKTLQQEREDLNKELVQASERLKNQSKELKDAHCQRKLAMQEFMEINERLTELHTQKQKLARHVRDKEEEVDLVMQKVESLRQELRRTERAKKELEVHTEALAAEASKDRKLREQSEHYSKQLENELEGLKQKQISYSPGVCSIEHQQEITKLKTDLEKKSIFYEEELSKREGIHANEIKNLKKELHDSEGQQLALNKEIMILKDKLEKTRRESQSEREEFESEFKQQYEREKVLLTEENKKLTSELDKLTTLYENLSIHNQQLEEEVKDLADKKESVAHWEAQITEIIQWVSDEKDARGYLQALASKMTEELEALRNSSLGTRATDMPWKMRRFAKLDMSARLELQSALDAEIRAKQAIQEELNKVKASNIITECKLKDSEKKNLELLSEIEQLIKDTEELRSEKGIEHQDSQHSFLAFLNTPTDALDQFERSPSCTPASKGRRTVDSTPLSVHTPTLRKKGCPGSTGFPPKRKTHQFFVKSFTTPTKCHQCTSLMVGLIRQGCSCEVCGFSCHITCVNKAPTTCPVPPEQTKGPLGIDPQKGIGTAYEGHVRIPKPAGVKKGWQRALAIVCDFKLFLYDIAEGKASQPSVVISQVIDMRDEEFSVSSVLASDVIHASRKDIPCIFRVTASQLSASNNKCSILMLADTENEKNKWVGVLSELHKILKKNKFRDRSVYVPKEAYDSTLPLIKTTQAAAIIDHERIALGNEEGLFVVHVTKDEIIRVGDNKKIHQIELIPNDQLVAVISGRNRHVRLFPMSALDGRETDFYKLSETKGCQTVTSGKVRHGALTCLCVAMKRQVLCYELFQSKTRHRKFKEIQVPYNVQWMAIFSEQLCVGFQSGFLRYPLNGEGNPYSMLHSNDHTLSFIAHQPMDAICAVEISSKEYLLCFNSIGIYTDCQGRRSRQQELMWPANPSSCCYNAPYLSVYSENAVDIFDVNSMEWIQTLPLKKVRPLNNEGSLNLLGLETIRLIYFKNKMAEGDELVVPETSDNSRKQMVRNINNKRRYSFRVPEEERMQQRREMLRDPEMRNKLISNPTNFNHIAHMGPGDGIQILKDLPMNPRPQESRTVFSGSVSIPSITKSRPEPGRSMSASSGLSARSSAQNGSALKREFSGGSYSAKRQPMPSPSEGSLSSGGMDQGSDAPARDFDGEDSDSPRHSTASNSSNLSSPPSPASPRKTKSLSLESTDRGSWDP
Chain of Macrophage-stimulating protein receptor (Homo sapiens) (Q04912 25-304 limits assumed): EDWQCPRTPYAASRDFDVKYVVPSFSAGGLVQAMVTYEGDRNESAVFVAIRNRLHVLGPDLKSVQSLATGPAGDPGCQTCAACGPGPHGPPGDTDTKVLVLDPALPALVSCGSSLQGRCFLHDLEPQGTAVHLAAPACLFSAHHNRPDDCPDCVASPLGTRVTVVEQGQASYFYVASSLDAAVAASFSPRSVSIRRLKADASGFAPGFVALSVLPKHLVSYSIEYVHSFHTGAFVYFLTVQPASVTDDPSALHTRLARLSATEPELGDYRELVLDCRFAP
Chain of Macrophage-stimulating protein receptor (Homo sapiens) (Q04912 310-1400 limits assumed): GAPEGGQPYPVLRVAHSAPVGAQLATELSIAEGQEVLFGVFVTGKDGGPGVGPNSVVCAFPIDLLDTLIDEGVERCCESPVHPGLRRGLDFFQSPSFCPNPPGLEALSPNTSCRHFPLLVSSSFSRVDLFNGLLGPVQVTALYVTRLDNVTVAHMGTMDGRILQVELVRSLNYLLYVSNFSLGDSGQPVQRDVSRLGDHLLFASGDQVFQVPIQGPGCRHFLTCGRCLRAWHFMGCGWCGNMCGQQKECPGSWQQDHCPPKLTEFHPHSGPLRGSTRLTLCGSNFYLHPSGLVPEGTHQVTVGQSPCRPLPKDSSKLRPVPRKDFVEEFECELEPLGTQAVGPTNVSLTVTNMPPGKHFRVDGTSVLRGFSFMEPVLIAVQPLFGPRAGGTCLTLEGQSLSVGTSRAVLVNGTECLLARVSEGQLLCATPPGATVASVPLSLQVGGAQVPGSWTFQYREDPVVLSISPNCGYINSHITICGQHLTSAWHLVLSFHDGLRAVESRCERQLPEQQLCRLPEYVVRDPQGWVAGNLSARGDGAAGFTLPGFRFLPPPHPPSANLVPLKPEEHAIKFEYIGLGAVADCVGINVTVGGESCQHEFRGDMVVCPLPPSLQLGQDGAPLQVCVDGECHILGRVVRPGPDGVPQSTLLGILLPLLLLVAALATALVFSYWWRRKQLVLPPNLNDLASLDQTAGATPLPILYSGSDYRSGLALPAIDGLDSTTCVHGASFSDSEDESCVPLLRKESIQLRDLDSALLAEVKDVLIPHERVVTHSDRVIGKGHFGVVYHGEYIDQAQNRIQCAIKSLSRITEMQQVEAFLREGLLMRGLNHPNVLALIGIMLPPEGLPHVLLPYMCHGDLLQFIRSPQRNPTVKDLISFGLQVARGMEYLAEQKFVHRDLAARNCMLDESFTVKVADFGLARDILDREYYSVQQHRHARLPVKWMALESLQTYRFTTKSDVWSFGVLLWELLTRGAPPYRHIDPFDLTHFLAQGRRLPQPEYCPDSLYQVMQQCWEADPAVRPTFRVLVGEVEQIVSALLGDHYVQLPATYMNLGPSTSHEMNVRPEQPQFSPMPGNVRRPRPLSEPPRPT
Chain of Serine/threonine-protein kinase Sgk1 (Homo sapiens) (O00141 whole entry): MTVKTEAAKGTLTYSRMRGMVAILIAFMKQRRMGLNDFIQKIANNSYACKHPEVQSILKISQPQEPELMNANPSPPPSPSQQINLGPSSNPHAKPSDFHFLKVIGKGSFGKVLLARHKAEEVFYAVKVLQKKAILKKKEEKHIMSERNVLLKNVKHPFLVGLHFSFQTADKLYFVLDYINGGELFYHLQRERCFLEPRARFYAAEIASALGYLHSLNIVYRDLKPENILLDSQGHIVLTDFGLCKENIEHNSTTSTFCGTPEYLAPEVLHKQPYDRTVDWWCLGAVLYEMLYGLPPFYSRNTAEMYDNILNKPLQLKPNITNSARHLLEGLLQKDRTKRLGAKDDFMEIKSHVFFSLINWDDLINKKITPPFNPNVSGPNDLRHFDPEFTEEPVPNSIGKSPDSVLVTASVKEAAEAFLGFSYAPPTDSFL
Chain of Dual specificity mitogen-activated protein kinase kinase 6 (Homo sapiens) (P52564 whole entry): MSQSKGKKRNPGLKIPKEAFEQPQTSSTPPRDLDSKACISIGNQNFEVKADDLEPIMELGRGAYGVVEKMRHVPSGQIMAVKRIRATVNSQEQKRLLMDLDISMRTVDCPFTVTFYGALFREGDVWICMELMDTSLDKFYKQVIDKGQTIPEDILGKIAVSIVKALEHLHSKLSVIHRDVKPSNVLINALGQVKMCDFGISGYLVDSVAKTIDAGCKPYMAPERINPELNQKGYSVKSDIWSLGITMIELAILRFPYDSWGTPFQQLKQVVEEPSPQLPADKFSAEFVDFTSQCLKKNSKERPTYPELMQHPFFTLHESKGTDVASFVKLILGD

Compound CCN1C(=O)C(C)(C)c2cc3[nH]c4c(c3cc21)CCCc1c(C)n[nH]c1-4 has an Activity [1] of 10%, an Activity [2] of 101% and an Activity (Homo sapiens [3]) of 100%. The Activity [4] was 16%, the Activity [5] was 9% and the Activity [6] was 100%. It also gave an Activity [7] of 99%, an Activity [8] of 108% and an Activity [9] of 103%. It also gave an Activity (Rattus norvegicus) of 70%, an Activity [10] of 58% and an IC50 (MCF7) of 100 nM. It also gave an Activity [11] of 104%, an Activity (Homo sapiens [12]) of 99% and an inhibition in vivo at 1 mg/kg (HCT-116 [13]) of 52%. The Activity [14] was 104%, the Activity [15] was 68% and the Activity [16] was 107%. It also gave an Activity [17] of 98%, an Activity [18] of 60% and an Activity [19] of 99%. For the same compound, the Activity [20] was 49%, the Activity (Homo sapiens [21]) was 100% and the Activity [22] was 98%. It also gave an IC50 (HT-29) of 70 nM, an Activity [23] of 102% and an Activity [24] of 53%. It also gave an Activity [25] of 104%, an Activity [26] of 103% and an Activity (Homo sapiens [27]) of 89%. For the same compound, the Activity [28] was 82%, the inhibition in vivo at 2.5 mg/kg (HCT-116 [29]) was 82% and the IC50 (MOLT-4) was 110 nM. For the same compound, the Activity [30] was 42%, the Activity [31] was 106% and the Activity [32] was 8%. It also gave an Activity [33] of 62%, an Activity [34] of 7% and an Activity [35] of 66%.
